# How the values were obtained:
# [1] = system: Human immunodeficiency virus 1; experiment: Antiviral activity against HIV1 isolate 8 infected in human MT4 cells obtained from protease inhibitor-resistant patient harboring protease L10I, I13V, L33F, E34Q, R41K, M46I, I54V, K55R, R57K, Q58E, I62V, L63P, A71V, I72I/T, G73S, V82A, I84V, L90M mutation derived from viral passages with Lopinavir assessed as reduction in viral cytopathogenicity treated 1 hr post infection measured 5 days post …; type: functional
# [2] = system: Human immunodeficiency virus 1; experiment: Antiviral activity against HIV1 isolate 9 infected in human MT4 cells obtained from protease inhibitor-resistant patient harboring protease L10I, I15I/V, K20R, L33F, E35D, M36I, N37D, R41K, K43I, M46I, I54V, I62V, L63P, A71T, I72T, V82A, I84V, L90M, I93L mutation derived from viral passages with Lopinavir assessed as reduction in viral cytopathogenicity treated 1 hr post infection measured 5 days …; type: functional
# [3] = system: Human immunodeficiency virus 1; experiment: Antiviral activity against HIV1 isolate 10 infected in human MT4 cells obtained from protease inhibitor-resistant patient harboring protease L10I, I13V, K20R, L33F, E35D, M36I, N37D, I54L, Q58E, I62V, L63P, A71V, V82A, I84V, L90M mutation derived from viral passages with Lopinavir assessed as reduction in viral cytopathogenicity treated 1 hr post infection measured 5 days post infection by MTT …; type: functional
# [4] = system: Human immunodeficiency virus 1; experiment: Antiviral activity against HIV1 isolate 11 infected in human MT4 cells obtained from protease inhibitor-resistant patient harboring protease L10I, I15V, K20R, E21Q, E35D, M36I, N37D, R41K, M46L, I54V, I62V, L63P, A71V, T74D, P79A, V82T, I84V, I85V, L90M, I93L mutation derived from viral passages with Lopinavir assessed as reduction in viral cytopathogenicity treated 1 hr post infection measured …; type: functional
# [5] = system: Human immunodeficiency virus 1; experiment: (§1) Antiviral activity against HIV1 pNL4-3 infected in human MT4 cells derived from 13 viral passages with 400 nM A-790742 harboring protease V82L, I84V mutation assessed as reduction in viral cytopathogenicity treated 1 hr post infection measured 5 days post infection by MTT assay relative to wild type HIV1 pNL4-3; type: functional
# Summary of the method: (§2)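 Selection: MT-4 cells infected with parental pNL4-3 or RF (MOI 0.003, 2 h), then passaged under rising selecting drug whenever supernatant p24 (ELISA) exceeded 10 ng/ml. Passage viruses titred by TCID50 (Spearman-Karber). Assay: 10^6 MT-4 cells infected at MOI 0.003 for 1 h, washed, and seeded at 10^4 cells/well with eight serial dilutions, triplicate, 0.5% DMSO final. Day-5 MTT read-out; EC50 fold-change versus parental wild type.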
# [6] = system: Human immunodeficiency virus 1; experiment: as §1, with “RF” for “pNL4-3”, “340” for “400”, “M46I, L63P, A71V, V82G” for “V82L, I84V”; type: functional
# Summary of the method: as §2
# [7] = system: Human immunodeficiency virus 1; experiment: Antiviral activity against HIV1 P9 infected in human MT4 cells derived from viral passages with A-790742 harboring protease V82V/L and I84V mutation assessed as reduction in viral cytopathogenicity treated 1 hr post infection measured 5 days post infection by MTT assay relative to wild type HIV1 pNL4-3; type: functional
# Summary of the method: (§3)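 For the assay, 10⁶ MT-4 cells were infected at MOI 0.003, washed after 1 h, and plated at 10⁴ cells/well with eight serial compound dilutions in triplicate (0.5% DMSO final). MTT cytopathic read-out at day 5; EC50 from dose-response fitting.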
# [8] = system: Human immunodeficiency virus 1; experiment: Antiviral activity against HIV1 clone1 infected in HEK293 cells harboring A-790742-selected protease I84V mutation assessed as reduction in viral replication by luciferase reporter gene assay relative to wild type HIV1 pNL4-3; type: functional
# Summary of the method: (§4)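 Single-cycle assay: HEK-293 cells were cotransfected with luciferase-reporter HIV-1 protease clones plus a VSV-G expression vector. After 4 h, cells were replated at 2 × 10⁴/well over serial inhibitor dilutions in triplicate. Pseudovirus collected at 48 h infected fresh HEK-293 (10⁴/well). Luciferase read 48 h later gave % inhibition versus untreated and EC50. Fold change against WT pNL4-3-Luc (clones 1-4) or RF-Luc (clone 5) is the mean of three experiments.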
# [9] = system: Human immunodeficiency virus 1; experiment: Antiviral activity against HIV1 clone4 infected in HEK293 cells harboring A-790742-selected protease L33F, A71V, G73S, V77I, V82L, and I84V mutation assessed as reduction in viral replication by luciferase reporter gene assay relative to wild type HIV1 pNL4-3; type: functional
# Summary of the method: as §4
# [10] = system: Human immunodeficiency virus 1; experiment: Antiviral activity against wild-type HIV1 pNL4-3 infected in human MT4 cells assessed as reduction in viral cytopathogenicity treated 1 hr post infection measured 5 days post infection in presence of 50% human serum by MTT assay; type: functional, organism-based; settings: Human immunodeficiency virus 1, pNL4-3, MT4
# [11] = system: Human immunodeficiency virus 1; experiment: Antiviral activity against HIV1 A17 infected in human MT4 cells harboring protease L10F, V32I, M46I, I47V, Q58E, and I84V mutation derived from viral passages with Lopinavir assessed as reduction in viral cytopathogenicity treated 1 hr post infection measured 5 days post infection by MTT assay; type: functional, organism-based; settings: Human immunodeficiency virus 1, A17, MT4
# Summary of the method: as §3
# [12] = system: Human immunodeficiency virus 1; experiment: Antiviral activity against HIV1 B26 infected in human MT4 cells harboring protease L33F, K45I, M46I, I50V, I54V, A71V, and V82F mutation derived from viral passages with Lopinavir assessed as reduction in viral cytopathogenicity treated 1 hr post infection measured 5 days post infection by MTT assay; type: functional, organism-based; settings: Human immunodeficiency virus 1, B26, MT4
# Summary of the method: as §3
structure (smiles),measurement,setting,value
COC(=O)N[C@H](C(=O)N[C@H](Cc1ccc(-c2ccccn2)cc1)C[C@H](O)[C@H](Cc1ccccc1)NC(=O)[C@@H](N1CCN(Cc2cccc(C(C)(C)O)n2)C1=O)C(C)(C)C)C(C)(C)C,Ratio EC50,[1],4
same,Ratio EC50,[2],6
same,Ratio EC50,[3],10
same,Ratio EC50,[4],11
same,Ratio EC50,[5],133.3
same,Ratio EC50,[6],68
same,Ratio EC50,[7],13
same,Ratio EC50,[8],2
same,Ratio EC50,[9],158
same,EC50,[10],0.02 µM
same,EC50,[11],0.01 µM
same,EC50,[12],0.022 µM

# Source: ChEMBL document CHEMBL1255290, “Characterization of a novel human immunodeficiency virus type 1 protease inhibitor, A-790742” (Antimicrob Agents Chemother, 2008)
